Reference: paper PMC4021855 (Nature chemical biology, 2013)

Experiments:
H226 cells [1] = test: Matrigel invasion assay; format: cell-based, human
Method in brief: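 Upper chamber of Transwell (8.0 μm pore polycarbonate) coated with Matrigel 1 mg/ml in cold serum-free medium and set 4 h at 37°C. H226 cells seeded on top; lower chamber held medium with laminin 10 μg/ml. Cells exposed to test compound for 24 h. Invaded cells fixed in 70% methanol, hematoxylin-stained, and counted in 3 random ×20 fields. Mean ± s.d.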

KRS–LR interaction [2] = target: T1, KRS–LR interaction (Homo sapiens, UniProt Q15046); test: Comparison of YH16899 with BC-K01 across functional assays; conditions: most of the assays tested
WI-26 cells [3] = test: MTT cell viability assay; format: cell-based; conditions: 24 h
Method in brief: (§1)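 1×10^4 cells per well in 96-well plates; preincubated 1 h with laminin, then exposed to test compound for 24 h in serum-free medium. MTT (stock 5 mg/ml, diluted 10-fold) added for 30 min. Crystals dissolved in DMSO; absorbance read at […].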

A549-RFP cells = test: A549-RFP left ventricle injection metastasis model; format: in vivo, mouse; conditions: 100 mg/kg oral once a day
Method in brief: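 1×10^6 stable A549-RFP cells injected into the left ventricle of anaesthetised 6-week-old female BALB/cAnCr nude mice, n=10 per group. Test compound or 0.5% methyl cellulose given orally once daily from day 1 for 130 days. RFP signal of 5 random mice imaged by IVIS weekly, weeks 4–7. Body weight taken twice weekly for 50 days; survival followed to day 130.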

H226 cells [4] = test: Total protein synthesis; format: cell-based, human
Method in brief: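 Compound-treated H226 cells held 30 min in Met-free medium, then labelled with [³⁵S]Met for 2 h. Cells returned to complete medium for 4 h, then lysed; radioactivity measured by scintillation counting. Lys variant used Lys-free medium and [³H]Lys.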

H226 cells [5] = test: Transwell cell migration assay; format: cell-based, human
Method in brief: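 H226 cells (1×10^5 per well) placed in the top chamber of a laminin-coated (10 μg/ml) 8.0 μm polycarbonate Transwell and left to migrate for 12 h with test compound. Migrated cells fixed in 70% methanol and stained with hematoxylin. Non-migrants swabbed off; cells counted in 3 random ×20 fields.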

4T1 cells = test: 4T1 mammary fat pad breast cancer metastasis model; format: in vivo, mouse; conditions: oral, 100 and 300 mg/kg
Method in brief: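 4×10^4 4T1 cells injected into the surgically exposed No. 2 mammary fat pad of anaesthetised 7-week-old female BALB/cAnCr mice. Primary tumours (100–150 mm³) resected on day 10. Groups of n=5 balanced by resected tumour weight. Test compound or 0.5% methyl cellulose given orally once daily from day 1 after resection. Lungs excised at day 28 post-injection, fixed in Bouin's solution, and pulmonary nodules counted.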

H226 cells [6] = test: MTT cell viability assay; format: cell-based, human; conditions: 24 h
Method in brief: as §1

KRS–67LR interaction = KRS–67LR interaction (Homo sapiens, UniProt Q15046); test: In vitro pull-down and IP assays; format: binding
Method in brief: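 In vitro: 37LRP radiolabelled by coupled transcription/translation, mixed with 1 μg GST–KRS plus test compound, then GST pull-down; bound 37LRP detected by autoradiography. IP: Myc-KRS-transfected H226 cells pretreated with laminin 10 μg/ml for 1 h in serum-free medium, then test compound for 4 h. Lysates or membrane/cytosol fractions then used for IP and immunoblotting.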

MMP-2 = MMP-2 zymography; format: cell-based
Method in brief: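 H226 cells treated with laminin (10 μg/ml) plus test compound for 12 h. Conditioned-medium proteins run on 10% SDS-PAGE containing 1 mg/ml gelatin. Gel incubated in reaction buffer; gelatinolytic zone of MMP-2 visualised by Coomassie Blue staining.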

KRS = KRS (Homo sapiens, UniProt Q15046); test: KRS aminoacylation enzymatic assay; format: biochemical; conditions: 0 to 40 μM
Method in brief: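 KRS pre-incubated with test compound (0 to 40 μM final) for 30 min at 4°C before the aminoacylation reaction. Reaction aliquots quenched and precipitated on filter plates, washed, eluted with 0.2 M NaOH, and counted on a scintillation plate reader.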

37LRP = 37LRP (Homo sapiens, UniProt P08865); test: SPR binding analysis
Method in brief: (§2)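 Proteins immobilised at 30 μg/ml in 10 mM sodium acetate pH 5.0 on a CM5 chip: His-KRS WT, 1–207 and 220–597, plus GST-37LRP. Test compound in PBS with 0.05% Tween 20 and 2% DMSO, flowed at 20 μl/min, 25°C; binding read as RU change. For GST-tagged proteins, GST-only RU subtracted. Apparent constants fitted to 1:1 binding with drifting baseline.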

KRS1–207 = KRS1–207 (Homo sapiens, UniProt Q15046); test: SPR binding analysis
Method in brief: as §2

Tg(MMTV-PyVT) mouse = test: Tg; format: in vivo; conditions: 100 mg/kg intraperitoneally every other day for 6 weeks
67LR = test: Membranous 67LR level by immunoblotting; format: cell-based
[7] = Hematological metrics and blood chemistry in ICR mice; format: in vivo, mouse; conditions: high doses
WI-26 cells [8] = test: Transwell cell migration assay; format: cell-based; conditions: read-out: IC50 for inhibition of migration of WI-26
KRS–AIMP2 = KRS–AIMP2 (Homo sapiens, UniProt Q15046); test: Quantification of the KRS–AIMP2 interaction; format: binding; conditions: 0–100 μM
Method in brief: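 AlphaScreen format. His-tagged KRS incubated overnight at 4°C with test compound (0–100 μM final). Ni-chelate donor beads (0.01 mg/ml final) added for 15 min. Acceptor beads (0.01 mg/ml final) and biotinylated AIMP2(1–48)–thioredoxin fusion then added for 1.5 h. Emission read at 520–620 nm, room temperature, triplicate.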

[9] = Pharmacokinetics analysis in male ICR mice; format: in vivo, mouse; conditions: 3 mg/kg
Method in brief: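 Male ICR mice, n=4 per group, dosed at 3 mg/kg. Intravenous dosing as a solution in 40% dimethylformamide; oral dosing as a suspension in 0.5% methyl cellulose. About 50 μl orbital-vein blood drawn at 0.083 (i.v. only), 0.25, 0.5, 1, 2, 4, 8 and 24 h. Plasma stored at −70°C.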

KRS–LR interaction [10] = target: T1, KRS–LR interaction; test: Yeast two-hybrid; format: cell-based; conditions: Y2H, 50 μg/ml, 6-day incubation
Method in brief: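 Yeast EGY/SH cells co-expressing LexA–KRS and B42–LR grown in galactose medium lacking Ura, His, Trp and Leu, with compound at 50 μg/ml final. OD540 read after 6 days.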

T1 sequence (Q15046 whole entry): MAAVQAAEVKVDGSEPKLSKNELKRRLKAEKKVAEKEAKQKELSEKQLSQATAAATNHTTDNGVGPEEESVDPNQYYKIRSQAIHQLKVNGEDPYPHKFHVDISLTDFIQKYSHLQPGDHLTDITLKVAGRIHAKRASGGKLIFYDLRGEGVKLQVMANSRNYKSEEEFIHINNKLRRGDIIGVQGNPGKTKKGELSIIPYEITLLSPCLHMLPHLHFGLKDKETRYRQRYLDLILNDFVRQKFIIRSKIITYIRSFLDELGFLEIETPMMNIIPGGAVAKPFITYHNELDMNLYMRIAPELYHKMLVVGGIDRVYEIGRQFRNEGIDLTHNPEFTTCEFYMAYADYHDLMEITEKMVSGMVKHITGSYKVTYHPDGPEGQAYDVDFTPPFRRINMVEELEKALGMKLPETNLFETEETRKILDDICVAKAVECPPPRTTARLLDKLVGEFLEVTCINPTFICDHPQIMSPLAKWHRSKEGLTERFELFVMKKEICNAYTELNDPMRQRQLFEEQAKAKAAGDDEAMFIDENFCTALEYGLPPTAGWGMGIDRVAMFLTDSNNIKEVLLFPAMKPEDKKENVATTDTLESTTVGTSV
KRS–67LR interaction, sequence (Q15046 whole entry): as above
KRS, sequence (Q15046 whole entry): as above
KRS–AIMP2, sequence (Q15046 whole entry, the tested form may be a part): as the sequence (Q15046 whole entry) above
KRS–AIMP2, sequence (Q13155 1-48 partner limits assumed): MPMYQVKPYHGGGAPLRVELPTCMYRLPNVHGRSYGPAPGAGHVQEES
KRS1–207, sequence (Q15046 1-207): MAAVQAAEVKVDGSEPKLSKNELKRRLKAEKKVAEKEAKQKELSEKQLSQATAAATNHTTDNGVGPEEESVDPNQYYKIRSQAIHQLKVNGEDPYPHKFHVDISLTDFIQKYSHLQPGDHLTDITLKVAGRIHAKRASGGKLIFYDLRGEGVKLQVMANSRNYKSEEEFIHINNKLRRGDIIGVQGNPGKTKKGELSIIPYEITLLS

## CCC(C(=O)O)n1c(=NC(=O)c2cccc(C(F)(F)F)c2)sc2cc(F)c(F)cc21 (centres unmarked) [YH16899, 2-(5,6-difluoro-2-{[3-(trifluoromethyl)benzoyl]imino}benzo[d]thiazol-3(2H)-yl)butanoic acid]
H226 cells [1]; H226 cells, Matrigel
  suppression of cell invasion: approximately 85%
KRS–LR interaction [2]
  improvement of IC50 compared to BC-K01: 3- to 6 fold
WI-26 cells [3]
  effect on cell viability: did not affect the cell viability
A549-RFP cells
  effect on body weight: did not affect the body weight
A549-RFP cells; followed up to 130 days
  survival: greatly enhanced survival
A549-RFP cells; up to 7 weeks
  reduction of average radiance (photon imaging): approximately 50%
H226 cells [4]
  effect on cellular protein synthesis: little or no effect
H226 cells [5]; Homo sapiens, NCI-H226, 12 h, read-out: IC50 for inhibition of H226 migration
  IC50: 8.5 ± 2.1 µM
4T1 cells
  effect on body weight: little or no effect on body weight
4T1 cells; once a day
  inhibition of tumor metastases to the lungs: approximately 60%
H226 cells [6]
  effect on cell viability: did not affect the cell viability
KRS–67LR interaction
  effect on binding of KRS and LR: hindered the interaction between the two proteins
MMP-2
  effect on MMP-2: suppressed the induction of MMP-2
KRS
  effect on the catalytic activity of KRS: little or no effect
37LRP
  binding to 37LRP: did not show significant binding
KRS1–207
  binding to KRS1–207 compared with KRS1–597 and KRS220–597: preferential binding
Tg(MMTV-PyVT) mouse
  effect on body weight: without affecting body weight
  reduction of pulmonary nodule formation: approximately 70%
67LR
  effect on level of 67LR in the plasma membrane: decreased the amount of membranous 67LR
[7]
  side effects (hematological metrics and blood chemistry): few side effects
WI-26 cells [8]
  IC50: > 50 µM
KRS–AIMP2
  change in KRS binding affinity to AIMP2: little or no change
[9]
  volume of distribution in vivo compared to BC-K01: better volume of distribution

## CCC(C(=O)O)n1c(=NC(=O)c2ccc(C)cc2)sc2ccccc21 (centres unmarked) [BC-K01, 2-(2-{[4-(methyl)benzoyl]imino}benzothiazol-3-yl)butanoic acid]
H226 cells [1]
  effect on cell invasion: suppressed
H226 cells [5]
  effect on cell migration: suppressed
KRS–67LR interaction
  effect on binding of KRS and LR: reduced the binding of the two proteins
MMP-2
  effect on MMP-2: suppressed the activity of MMP-2
67LR
  effect on level of 67LR in the plasma membrane: decreased the level of 67LR in the plasma membrane in a concentration-dependent manner
KRS–LR interaction [10]
  inhibition of KRS–LR interaction without affecting KRS–AIMP2 and MRS–AIMP3 pairs: specifically inhibited
